Measured values pooled from the literature.
Protocols differ between the studies behind these lines.
SIRT6: NAD-dependent protein deacylase sirtuin-6 (SIRT6, Homo sapiens, UniProt Q8N6T7)
Cacna1b: Voltage-dependent N-type calcium channel subunit alpha-1B (Cacna1b, Rattus norvegicus, UniProt Q02294)

Ic1cccc2cnccc12  inhibition (Poly [ADP-ribose] polymerase 2 (PARP2, Homo sapiens, UniProt Q9UGN5); enzyme activity; inhibitor; 10 µM): 40%
CC/C(=N\NC(=O)NCc1cccc(O)c1)c1ccc(O)c(C)c1O  inhibition (ALK tyrosine kinase receptor (ALK, Homo sapiens, UniProt Q9UM73, C1156Y); enzyme activity; inhibitor; 0.1 µM): 2.3%
O=C(Nc1ccc(S(=O)(=O)N2CCC(Cl)CC2)cc1)c1ccc([N+](=O)[O-])o1  inhibition (Voltage-dependent L-type calcium channel subunit alpha-1C (Cacna1c, Rattus norvegicus, UniProt P22002); ligand displacement; radioligand; 10 µM): 24%
NC(=O)c1ccc(C(=O)NOCc2ccccc2Br)cc1  inhibition (SIRT6; enzyme activity; inhibitor; fluorescence; 100 µM): 79.7%
C/C(=C\C(=O)OCCCCCCCCC(=O)O)C[C@@H]1OC[C@H](C[C@@H]2O[C@H]2[C@@H](C)[C@H](C)O)[C@@H](O)[C@H]1O  inhibition (C-C chemokine receptor type 5 (CCR5, Homo sapiens, UniProt P51681); calcium signal; antagonist; U87/CD4/CCR5; 20 µM): 76%
NC(=O)c1ccc(C(=O)NOCc2ccc(Oc3ccccc3)cc2)cc1  inhibition (SIRT6; enzyme activity; inhibitor; fluorescence; 100 µM): 89.1%
CCN(Cc1ccccc1C(F)(F)F)C(=O)C1CCN(S(=O)(=O)c2ccc3[nH]ncc3c2)CC1  inhibition (Cacna1b; ligand displacement; radioligand; 10 µM): 2%
COc1ccc(CONC(=O)c2ccc(C(N)=O)cc2)cc1  inhibition (SIRT6; enzyme activity; inhibitor; fluorescence; 100 µM): 78.2%
O=C(c1ccc(F)cc1)N(Cc1ccccc1)C1CCCCC1  inhibition (Cacna1b; cell-free assay; 10 µM): 5%
